Measurements from ChEMBL document CHEMBL3227986, “Design of species- or isozyme-specific enzyme inhibitors. 1. Effect of thymidine substituents on affinity for the thymidine site of hamster cytoplasmic thymidine kinase” (J Med Chem, 1979).

Key:
[1] = target: T1, Thymidine kinase, cytosolic (Cricetulus griseus) (UniProt P09768); test: Inhibition of thymidine kinase in BHK21 (C13) cells using thymidine as substrate assessed as formation of TMP at 2 mM; type: cell-based; details: Mesocricetus auratus
T1 sequence (whole entry): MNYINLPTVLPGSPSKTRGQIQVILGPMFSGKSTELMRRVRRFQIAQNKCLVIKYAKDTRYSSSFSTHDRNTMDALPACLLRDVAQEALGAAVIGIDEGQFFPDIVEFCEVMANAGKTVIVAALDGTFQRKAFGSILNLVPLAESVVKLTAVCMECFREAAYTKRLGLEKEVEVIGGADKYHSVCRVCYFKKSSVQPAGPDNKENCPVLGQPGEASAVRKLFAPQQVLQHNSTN
In short: (§1)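 BHK21(C13) 100000g supernatant in Tris-HCl 0.05 M pH 8.0, ATP 5 mM, MgCl2 2.5 mM, [14C]thymidine 3.6 μM, 10 min at 37 °C. Reaction stopped by boiling; [14C]TMP bound to DEAE-cellulose disks and counted by liquid scintillation, corrected for unincubated blanks.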

[2] = target: T1, Thymidine kinase, cytosolic (Cricetulus griseus); test: Inhibition of thymidine kinase in BHK21 (C13) cells using thymidine as substrate assessed as formation of TMP at 4 mM; type: cell-based; details: Mesocricetus auratus; in short: as §1
[3] = target: T1, Thymidine kinase, cytosolic (Cricetulus griseus); test: Activity at thymidine kinase in BHK21 (C13) cells at 350 uM after 30 mins relative to thymidine; type: cell-based; details: Mesocricetus auratus
In short: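 Radiolabeled thymidine or 2'-deoxyuridine derivatives tested as substrates: 40 μL BHK21(C13) 100000g supernatant, Tris-HCl 0.05 M pH 8.0, ATP 5 mM, MgCl2 2.5 mM, no thymidine, 30 min at 37 °C. Products separated by paper electrophoresis in 0.05 M triethylammonium bicarbonate pH 7.6; radioactivity counted in the TMP region.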

[4] = target: T2, Thymidine kinase 2, mitochondrial (Homo sapiens, UniProt O00142); test: Inhibition of human mitochondrial thymidine kinase
T2 sequence (O00142 whole entry): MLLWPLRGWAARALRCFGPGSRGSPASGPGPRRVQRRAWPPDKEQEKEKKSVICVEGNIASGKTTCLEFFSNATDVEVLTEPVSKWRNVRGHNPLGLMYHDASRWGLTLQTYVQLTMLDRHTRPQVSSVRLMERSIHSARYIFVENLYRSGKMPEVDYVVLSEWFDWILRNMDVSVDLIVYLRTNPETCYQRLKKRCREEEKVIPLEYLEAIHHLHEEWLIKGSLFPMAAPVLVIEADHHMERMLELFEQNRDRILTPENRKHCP

[5] = target: T3, Thymidine kinase, cytosolic (Homo sapiens, UniProt P04183); test: Inhibition of human cytoplasmic thymidine kinase
T3 sequence (P04183 whole entry): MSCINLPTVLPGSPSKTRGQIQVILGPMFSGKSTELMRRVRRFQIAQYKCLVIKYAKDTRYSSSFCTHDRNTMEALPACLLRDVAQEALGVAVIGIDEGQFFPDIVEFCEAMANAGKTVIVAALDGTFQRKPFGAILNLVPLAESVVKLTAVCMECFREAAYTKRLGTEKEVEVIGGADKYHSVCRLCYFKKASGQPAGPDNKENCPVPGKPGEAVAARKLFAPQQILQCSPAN

Row | Structure (SMILES) | inhibition [1] | inhibition [2] | Activity [3] | Ki [4] | Ki [5]
1 | CC(=O)Nc1cn([C@H]2C[C@H](O)[C@@H](CO)O2)c(=O)[nH]c1=O | 8% | 13% | < 0.25% | – | –
2 | CCCc1cn([C@H]2C[C@H](O)[C@@H](CO)O2)c(=O)[nH]c1=O | – | – | – | 20 µM | 20 µM
